Reference: ChEMBL document CHEMBL5649168, “Discovery of a selective catalytic p300/CBP inhibitor that targets lineage-specific tumours” (Nature, 2017)
pEC50, pIC50: −log10 of the molar value. Activity calls are given as the source filed them. The rule behind the calls is not given here.

Experiments:
OCI-Ly3 = assay: Antiproliferative activity against human OCILY3 cells assessed as inhibition of cell viability incubated for 3 to 5 days by Celltiter-Glo luminescent assay; assay type: functional, cell-based
RL = assay: Antiproliferative activity against human RL cells assessed as inhibition of cell viability incubated for 3 to 5 days by Celltiter-Glo luminescent assay; assay type: functional, cell-based
HCC70 = assay: Antiproliferative activity against human HCC70 cells assessed as inhibition of cell viability incubated for 3 to 5 days by Celltiter-Glo luminescent assay; assay type: functional, cell-based
[1] = biological target: Tyrosine-protein kinase Lck (Homo sapiens, UniProt P06239); assay: Inhibition of Lck (unknown origin)
RCK8 = assay: Antiproliferative activity against human RCK8 cells assessed as inhibition of cell viability incubated for 3 to 5 days by Celltiter-Glo luminescent assay; assay type: functional, cell-based
DU-145 = assay: Antiproliferative activity against human DU-145 cells assessed as inhibition of cell viability incubated for 3 to 5 days by Celltiter-Glo luminescent assay; assay type: functional, cell-based
MOLT-4 = assay: Antiproliferative activity against human MOLT-4 cells assessed as inhibition of cell viability incubated for 3 to 5 days by Celltiter-Glo luminescent assay; assay type: functional, cell-based
OPM-2 = assay: Antiproliferative activity against human OPM-2 cells assessed as inhibition of cell viability incubated for 3 to 5 days by Celltiter-Glo luminescent assay; assay type: functional, cell-based
BJAB = assay: Antiproliferative activity against human BJAB cells assessed as inhibition of cell viability incubated for 3 to 5 days by Celltiter-Glo luminescent assay; assay type: functional, cell-based
[2] = biological target: CREB-binding protein/Histone acetyltransferase p300 (Homo sapiens, UniProt Q09472+Q92793); assay: Inhibition of p300/CBP in human 22Rv1 cells assessed as reduction in H3K18Ac level incubated for 1 hr by Hoechst 33342 staining based high content microscopy analysis; assay type: cell-based
How it was run: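 Cells received an 8-point half-log dilution series from 10 µM. They were then fixed in 10% formaldehyde (10 min, RT), permeabilised with 0.1% Triton X-100 and blocked with 1% BSA for 1 h. Primary antibodies were applied overnight at 4 °C, followed by Alexa488 anti-rabbit, Alexa555 anti-mouse and Hoechst 33342 for 1 h. Fifteen fields per well were imaged and average mean intensity taken. EC50 came from a sigmoidal fit.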

MAO-B = MAO-B (Homo sapiens, UniProt P27338); assay: Inhibition of human recombinant MAO-B at 10 uM by radioligand binding assay relative to control
NCI-H128 = assay: Antiproliferative activity against human NCI-H128 cells assessed as inhibition of cell viability incubated for 3 to 5 days by Celltiter-Glo luminescent assay; assay type: functional, cell-based
Karpas-1106P = assay: Antiproliferative activity against human KARPAS-1106P cells assessed as inhibition of cell viability incubated for 3 to 5 days by Celltiter-Glo luminescent assay; assay type: functional, cell-based
AMO1 = assay: Antiproliferative activity against human AMO1 cells assessed as inhibition of cell viability incubated for 3 to 5 days by Celltiter-Glo luminescent assay; assay type: functional, cell-based
[3] = biological target: Mitogen-activated protein kinase 9 (Homo sapiens, UniProt P45984); assay: Inhibition of JNK2 (unknown origin)
HCC38 = assay: Antiproliferative activity against human HCC38 cells assessed as inhibition of cell viability incubated for 3 to 5 days by Celltiter-Glo luminescent assay; assay type: functional, cell-based
[4] = biological target: Cyclin-dependent kinase 11B (Homo sapiens, UniProt P21127); assay: Inhibition of CDK11 (unknown origin)
Aurora kinase B = Aurora kinase B (Homo sapiens, UniProt Q96GD4); assay: Inhibition of Aurora1 (unknown origin)
[5] = biological target: Dual specificity mitogen-activated protein kinase kinase 3 (Homo sapiens, UniProt P46734); assay: Inhibition of MAP2K3 (unknown origin)
NCI-H209 = assay: Antiproliferative activity against human NCI-H209 cells assessed as inhibition of cell viability incubated for 3 to 5 days by Celltiter-Glo luminescent assay; assay type: functional, cell-based
SU-DHL10 = assay: Antiproliferative activity against human Su-DHL-10 cells assessed as inhibition of cell viability incubated for 3 to 5 days by Celltiter-Glo luminescent assay; assay type: functional, cell-based
[6] = Anti-tumor activity against human LuCaP-77 CR cell xenografted in SCID mouse assessed as tumor growth inhibition administered for 21 days relative to control; assay type: functional; settings: time 21 day
LuCaP-77 CR cell [7] = settings: Homo sapiens, dose 100.0 mg/kg, time 7.0 day
[8] = Ratio of drug concentration in brain to plasma in CB17 SCID mouse xenografted with LuCaP-77 CR cell at 50 mg/kg, po measured after 24 hrs
LuCaP-77 CR cell [9] = settings: Homo sapiens, dose 100.0 mg/kg, time 7.0 day; remark: listed apart in the source
SUD4 = assay: Antiproliferative activity against human SU-DHL-4 cells assessed as inhibition of cell viability incubated for 3 to 5 days by Celltiter-Glo luminescent assay; assay type: functional, cell-based
OCI-Ly1 = assay: Antiproliferative activity against human OCI-Ly1 cells assessed as inhibition of cell viability incubated for 3 to 5 days by Celltiter-Glo luminescent assay; assay type: functional, cell-based
MDA-MB-231 = assay: Antiproliferative activity against human MDA-MB-231 cells assessed as inhibition of cell viability incubated for 3 to 5 days by Celltiter-Glo luminescent assay; assay type: functional, cell-based
[10] = biological target: Epithelial discoidin domain-containing receptor 1 (Homo sapiens, UniProt Q08345); assay: Inhibition of DDR1 (unknown origin)
[11] = biological target: Vascular endothelial growth factor receptor 1 (Homo sapiens, UniProt P17948); assay: Inhibition of Flt1 (unknown origin)
HT = assay: Antiproliferative activity against human HT cells assessed as inhibition of cell viability incubated for 3 to 5 days by Celltiter-Glo luminescent assay; assay type: functional, cell-based
LuCaP-77 CR cell [12] = settings: Homo sapiens, dose 100.0 mg/kg, time 7.0 day; remark: listed apart in the source
COR-L47 = assay: Antiproliferative activity against human COR-L47 cells assessed as inhibition of cell viability incubated for 3 to 5 days by Celltiter-Glo luminescent assay; assay type: functional, cell-based
NCI-H1930 = assay: Antiproliferative activity against human NCI-H1930 cells assessed as inhibition of cell viability incubated for 3 to 5 days by Celltiter-Glo luminescent assay; assay type: functional, cell-based
[13] = biological target: Bromodomain testis-specific protein (Homo sapiens, UniProt Q58F21); assay: Inhibition of BRDT (unknown origin)
[14] = biological target: Tyrosine-protein kinase receptor TYRO3 (Homo sapiens, UniProt Q06418); assay: Inhibition of TYRO3 (unknown origin)
LNCaP-Clone-FGC = assay: Antiproliferative activity against human LNCaP-Clone-FGC cells assessed as inhibition of cell viability incubated for 3 to 5 days by Celltiter-Glo luminescent assay; assay type: functional, cell-based
NCI-H1373 = assay: Antiproliferative activity against human NCI-H1373 cells assessed as inhibition of cell viability incubated for 3 to 5 days by Celltiter-Glo luminescent assay; assay type: functional, cell-based
[15] = Inhibition of CDK8/Cyclin C (unknown origin); parameters: species or system Homo sapiens
NCI-H1836 = assay: Antiproliferative activity against human NCI-H1836 cells assessed as inhibition of cell viability incubated for 3 to 5 days by Celltiter-Glo luminescent assay; assay type: functional, cell-based

Chain of MAO-B (P27338 whole entry): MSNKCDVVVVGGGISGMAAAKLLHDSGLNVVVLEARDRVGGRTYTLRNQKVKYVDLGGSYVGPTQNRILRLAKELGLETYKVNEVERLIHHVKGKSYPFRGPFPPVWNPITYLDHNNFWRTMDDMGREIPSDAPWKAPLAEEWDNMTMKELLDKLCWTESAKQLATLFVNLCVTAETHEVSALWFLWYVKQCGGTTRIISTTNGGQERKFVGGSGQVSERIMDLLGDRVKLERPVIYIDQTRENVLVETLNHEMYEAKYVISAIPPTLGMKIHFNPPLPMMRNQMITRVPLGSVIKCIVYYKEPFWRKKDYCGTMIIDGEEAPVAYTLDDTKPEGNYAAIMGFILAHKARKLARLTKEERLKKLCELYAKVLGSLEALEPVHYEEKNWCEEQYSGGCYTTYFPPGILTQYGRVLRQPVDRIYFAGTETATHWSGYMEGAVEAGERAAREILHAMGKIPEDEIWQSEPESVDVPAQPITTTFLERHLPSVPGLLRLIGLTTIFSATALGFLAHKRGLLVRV
Chain of Tyrosine-protein kinase Lck (P06239 whole entry): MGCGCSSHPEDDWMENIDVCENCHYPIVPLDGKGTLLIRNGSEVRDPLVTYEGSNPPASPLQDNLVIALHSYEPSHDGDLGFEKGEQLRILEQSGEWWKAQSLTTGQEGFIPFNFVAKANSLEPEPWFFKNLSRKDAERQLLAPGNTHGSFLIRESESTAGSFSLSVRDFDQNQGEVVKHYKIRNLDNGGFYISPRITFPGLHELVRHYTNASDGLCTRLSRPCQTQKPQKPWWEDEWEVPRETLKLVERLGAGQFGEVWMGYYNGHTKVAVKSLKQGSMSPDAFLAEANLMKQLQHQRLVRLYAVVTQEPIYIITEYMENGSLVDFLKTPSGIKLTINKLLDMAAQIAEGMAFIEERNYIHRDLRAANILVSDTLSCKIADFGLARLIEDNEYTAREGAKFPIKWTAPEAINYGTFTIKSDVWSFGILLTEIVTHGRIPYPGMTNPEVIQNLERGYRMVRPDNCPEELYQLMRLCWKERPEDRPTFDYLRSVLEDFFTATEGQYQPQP
Chain of Epithelial discoidin domain-containing receptor 1 (Q08345 whole entry, the tested form may be a part): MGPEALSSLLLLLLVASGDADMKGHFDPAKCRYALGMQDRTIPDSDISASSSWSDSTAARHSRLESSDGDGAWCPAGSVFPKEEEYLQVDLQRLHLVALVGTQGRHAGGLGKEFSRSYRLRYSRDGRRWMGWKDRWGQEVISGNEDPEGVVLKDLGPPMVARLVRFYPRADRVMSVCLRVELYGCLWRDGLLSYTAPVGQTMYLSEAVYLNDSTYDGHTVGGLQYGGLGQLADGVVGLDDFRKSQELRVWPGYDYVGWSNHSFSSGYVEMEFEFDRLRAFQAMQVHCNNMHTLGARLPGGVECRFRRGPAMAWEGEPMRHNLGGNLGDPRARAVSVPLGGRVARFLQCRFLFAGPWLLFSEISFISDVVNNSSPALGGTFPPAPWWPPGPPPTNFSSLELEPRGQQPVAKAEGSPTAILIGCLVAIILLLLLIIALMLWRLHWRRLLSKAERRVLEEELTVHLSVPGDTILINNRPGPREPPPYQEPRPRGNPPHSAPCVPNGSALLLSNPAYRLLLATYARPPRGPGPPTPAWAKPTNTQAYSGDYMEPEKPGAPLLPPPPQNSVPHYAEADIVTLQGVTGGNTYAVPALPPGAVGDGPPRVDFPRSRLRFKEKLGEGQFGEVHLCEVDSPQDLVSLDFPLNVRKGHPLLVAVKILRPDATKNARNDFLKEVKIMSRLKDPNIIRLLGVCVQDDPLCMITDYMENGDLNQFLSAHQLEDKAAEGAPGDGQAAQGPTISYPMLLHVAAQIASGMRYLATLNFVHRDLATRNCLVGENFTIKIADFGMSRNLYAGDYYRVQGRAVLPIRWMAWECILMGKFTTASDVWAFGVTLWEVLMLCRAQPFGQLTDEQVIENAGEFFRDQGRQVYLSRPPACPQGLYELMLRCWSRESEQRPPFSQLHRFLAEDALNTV
Chain of Aurora kinase B (Q96GD4 whole entry): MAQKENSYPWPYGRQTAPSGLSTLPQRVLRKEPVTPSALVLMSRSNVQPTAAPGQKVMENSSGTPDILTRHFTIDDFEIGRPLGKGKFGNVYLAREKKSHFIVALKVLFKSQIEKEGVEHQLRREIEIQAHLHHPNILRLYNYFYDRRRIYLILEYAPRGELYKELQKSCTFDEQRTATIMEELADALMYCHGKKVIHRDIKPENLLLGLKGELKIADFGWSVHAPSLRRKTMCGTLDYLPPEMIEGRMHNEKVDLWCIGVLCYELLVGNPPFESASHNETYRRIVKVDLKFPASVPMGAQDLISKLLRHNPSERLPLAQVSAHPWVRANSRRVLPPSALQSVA
Chain of Tyrosine-protein kinase receptor TYRO3 (Q06418 whole entry): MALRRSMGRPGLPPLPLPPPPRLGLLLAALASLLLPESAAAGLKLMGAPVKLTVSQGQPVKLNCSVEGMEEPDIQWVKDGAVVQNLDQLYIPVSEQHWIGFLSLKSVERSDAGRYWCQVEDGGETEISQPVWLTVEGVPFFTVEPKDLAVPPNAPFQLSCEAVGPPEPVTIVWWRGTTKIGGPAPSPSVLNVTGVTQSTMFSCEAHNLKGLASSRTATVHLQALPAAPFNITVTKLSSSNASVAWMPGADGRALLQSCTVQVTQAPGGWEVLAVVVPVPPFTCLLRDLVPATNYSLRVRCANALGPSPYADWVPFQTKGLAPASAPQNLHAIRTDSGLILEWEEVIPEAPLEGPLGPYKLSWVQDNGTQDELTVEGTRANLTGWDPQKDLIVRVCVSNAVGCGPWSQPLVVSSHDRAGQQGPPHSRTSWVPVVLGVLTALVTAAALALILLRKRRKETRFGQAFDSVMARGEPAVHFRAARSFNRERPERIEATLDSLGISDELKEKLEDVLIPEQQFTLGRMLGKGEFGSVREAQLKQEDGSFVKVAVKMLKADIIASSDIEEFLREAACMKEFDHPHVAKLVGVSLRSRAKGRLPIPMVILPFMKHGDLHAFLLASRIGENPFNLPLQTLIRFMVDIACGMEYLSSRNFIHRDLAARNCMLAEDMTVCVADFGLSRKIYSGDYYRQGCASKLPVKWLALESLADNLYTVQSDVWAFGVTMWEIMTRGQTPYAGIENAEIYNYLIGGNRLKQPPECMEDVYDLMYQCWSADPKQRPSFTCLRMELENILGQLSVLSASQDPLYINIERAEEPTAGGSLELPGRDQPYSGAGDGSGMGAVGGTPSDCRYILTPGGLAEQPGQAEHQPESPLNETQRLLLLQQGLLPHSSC
Chain of Cyclin-dependent kinase 11B (P21127 whole entry): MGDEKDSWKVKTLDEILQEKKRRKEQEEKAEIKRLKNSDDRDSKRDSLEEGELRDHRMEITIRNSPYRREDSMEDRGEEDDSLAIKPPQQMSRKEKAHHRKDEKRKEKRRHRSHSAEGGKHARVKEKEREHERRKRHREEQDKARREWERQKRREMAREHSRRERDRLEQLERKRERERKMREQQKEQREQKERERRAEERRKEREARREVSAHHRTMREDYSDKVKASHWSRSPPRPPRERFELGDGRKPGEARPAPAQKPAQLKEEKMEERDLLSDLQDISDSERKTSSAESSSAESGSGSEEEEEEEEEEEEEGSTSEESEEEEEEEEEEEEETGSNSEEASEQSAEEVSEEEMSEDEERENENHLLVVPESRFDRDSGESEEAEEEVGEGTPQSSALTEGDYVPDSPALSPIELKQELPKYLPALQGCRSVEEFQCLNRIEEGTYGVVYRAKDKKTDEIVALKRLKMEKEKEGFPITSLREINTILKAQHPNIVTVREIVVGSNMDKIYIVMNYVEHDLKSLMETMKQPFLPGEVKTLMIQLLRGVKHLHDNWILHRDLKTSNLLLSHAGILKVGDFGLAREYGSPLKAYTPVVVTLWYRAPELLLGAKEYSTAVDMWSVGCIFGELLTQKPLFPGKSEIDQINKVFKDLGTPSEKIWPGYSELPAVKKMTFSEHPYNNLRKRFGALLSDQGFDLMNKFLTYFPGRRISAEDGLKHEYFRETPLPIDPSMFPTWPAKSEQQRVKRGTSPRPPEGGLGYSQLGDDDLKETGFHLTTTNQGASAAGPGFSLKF
Chain of Dual specificity mitogen-activated protein kinase kinase 3 (P46734 whole entry): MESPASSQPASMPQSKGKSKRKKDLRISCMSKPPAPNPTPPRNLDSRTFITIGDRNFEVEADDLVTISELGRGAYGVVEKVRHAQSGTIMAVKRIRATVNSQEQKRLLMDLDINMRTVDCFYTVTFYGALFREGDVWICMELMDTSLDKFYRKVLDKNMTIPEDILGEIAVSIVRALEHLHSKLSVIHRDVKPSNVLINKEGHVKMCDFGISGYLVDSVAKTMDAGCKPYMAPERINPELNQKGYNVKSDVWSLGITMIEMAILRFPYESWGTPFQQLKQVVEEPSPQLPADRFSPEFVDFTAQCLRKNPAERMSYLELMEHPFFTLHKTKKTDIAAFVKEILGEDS
Chain of Mitogen-activated protein kinase 9 (P45984 whole entry): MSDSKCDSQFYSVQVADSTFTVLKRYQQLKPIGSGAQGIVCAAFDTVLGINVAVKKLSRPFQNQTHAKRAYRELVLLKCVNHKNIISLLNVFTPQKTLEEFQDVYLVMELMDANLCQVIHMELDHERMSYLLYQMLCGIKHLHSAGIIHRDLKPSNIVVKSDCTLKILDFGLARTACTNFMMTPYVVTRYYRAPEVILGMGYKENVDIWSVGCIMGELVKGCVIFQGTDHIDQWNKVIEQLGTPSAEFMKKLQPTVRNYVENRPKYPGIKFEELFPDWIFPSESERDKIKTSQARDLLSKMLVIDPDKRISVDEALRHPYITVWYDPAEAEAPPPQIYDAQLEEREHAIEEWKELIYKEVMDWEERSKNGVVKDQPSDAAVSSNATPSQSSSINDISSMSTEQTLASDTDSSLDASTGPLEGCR

Compound `CNC(=O)Nc1ccc2c(c1)CC[C@@]21OC(=O)N(CC(=O)N(Cc2ccc(F)cc2)[C@@H](C)C(F)(F)F)C1=O` [A-485] has a pEC50 (OCI-Ly3) of 6.31, a pEC50 (RL) of 5.98 and a pEC50 (HCC70) of under 5.00. For the same compound, the pIC50 [1] was under 5.00, the pEC50 (RCK8) was 6.23 and the pEC50 (DU-145) was under 5.00. The pEC50 (MOLT-4) was under 5.00, the pEC50 (OPM-2) was 6.21 and the pEC50 (BJAB) was 6.55. For the same compound, the INH [2] was 2.39 µM, the inhibition at 10 µM (MAO-B) was -20% and the pEC50 (NCI-H128) was under 5.00. For the same compound, the pEC50 (Karpas-1106P) was 6.39, the pEC50 (AMO1) was 5.96 and the pIC50 [3] was under 5.00. For the same compound, the pEC50 (HCC38) was under 5.00, the pIC50 [4] was under 5.00 and the pIC50 (Aurora kinase B) was under 5.00. It also gave a pIC50 [5] of under 5.00, a pEC50 (NCI-H209) of 6.40 and a pEC50 (SU-DHL10) of 6.04. The TGI [6] was 54%, the inhibition (LuCaP-77 CR cell [7]) was “Active” and the Kp at 24 h [8] was 0.097. The inhibition (LuCaP-77 CR cell [9]) was “inactive”, the pEC50 (SUD4) was 6.14 and the pEC50 (OCI-Ly1) was 6.03. The pEC50 (MDA-MB-231) was under 5.00, the pIC50 [10] was under 5.00 and the pIC50 [11] was under 5.00. For the same compound, the pEC50 (HT) was under 5.00, the inhibition (LuCaP-77 CR cell [12]) was “Active” and the pEC50 (COR-L47) was under 5.00. For the same compound, the pEC50 (NCI-H1930) was under 5.00, the pIC50 [13] was under 5.00 and the pIC50 [14] was under 5.00. It also gave a pEC50 (LNCaP-Clone-FGC) of 6.59, a pEC50 (NCI-H1373) of 5.63 and a pIC50 [15] of under 5.00. For the same compound, the pEC50 (NCI-H1836) was under 5.00.
